Measurements published in ChEMBL document CHEMBL1649314, “Experimental murine scedosporiosis: histopathology and azole treatment” (2010).
In brackets after ≈: the same amount, converted by molar mass. Activity calls are given as the source filed them. The rule behind the calls is not given here.

What was measured:
Scedosporium boydii [1] = test: Antifungal activity against Scedosporium boydii FMR 6694 infected in immunosuppressed OF1 mouse assessed as reduction in brain fungal burden at 20 mg/kg, po BID administered 24 hrs postinfection for 10 days measured after 20 days; type: functional, organism-based; design: dose 20 mg/kg
Scedosporium aurantiacum [2] = test: Antifungal activity against Scedosporium aurantiacum CBS 116910 infected in immunosuppressed OF1 mouse assessed as reduction in brain fungal burden at 20 mg/kg, po BID administered 24 hrs postinfection for 10 days measured after 20 days; type: functional, organism-based; design: dose 20 mg/kg
[3] = Antifungal activity against Scedosporium aurantiacum CBS 116910 by broth dilution method; type: functional
Scedosporium apiospermum [4] = test: Antifungal activity against Scedosporium apiospermum IHEM 14464 infected in immunosuppressed OF1 mouse assessed as prolonged survival of mouse at 20 mg/kg, po BID administered 24 hrs postinfection for 10 days measured after 20 days; type: functional, organism-based; design: dose 20 mg/kg
Procedure, shortened: (§1)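 Male OF1 mice, groups of 10, immunosuppressed 1 day before infection with cyclophosphamide 200 mg/kg i.p. plus 5-fluorouracil 150 mg/kg i.v. Infected i.v. via tail vein with 1 × 10^4 CFU in 0.2 ml saline. Oral treatment began 24 h post-challenge for 10 days. Mice checked daily for 20 days. Survival by Kaplan-Meier, compared by log rank test.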

Scedosporium boydii [5] = test: Antifungal activity against Scedosporium boydii FMR 8627 infected in immunosuppressed OF1 mouse assessed as prolonged survival of mouse at 20 mg/kg, po BID administered 24 hrs postinfection for 10 days measured after 20 days; type: functional, organism-based; design: dose 20 mg/kg
Procedure, shortened: (§2)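 Male OF1 mice were immunosuppressed 1 day before infection with cyclophosphamide 200 mg/kg i.p. plus 5-fluorouracil 150 mg/kg i.v. They were infected i.v. via a lateral tail vein with 1 × 10^4 CFU/mouse in 0.2 ml saline. Oral dosing was 10 or 20 mg/kg twice daily, or 20 or 40 mg/kg once daily (those mice and controls drank grapefruit juice from day −3). Dosing ran 24 h post-challenge for 10 days; 10 mice/group; observed daily to day 20; Kaplan-Meier with log rank test.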

Scedosporium boydii [6] = test: Antifungal activity against Scedosporium boydii FMR 6694 infected in immunosuppressed OF1 mouse assessed as prolonged survival of mouse at 20 mg/kg, po BID administered 24 hrs postinfection for 10 days measured after 20 days; type: functional, organism-based; design: dose 20 mg/kg; procedure, shortened: as §1
[7] = Antifungal activity against Scedosporium aurantiacum IHEM 15458 infected in immunosuppressed OF1 mouse assessed as prolonged survival of mouse at 10 mg/kg, po BID administered 24 hrs postinfection for 10 days measured after 20 days; type: functional, organism-based; design: dose 10 mg/kg; procedure, shortened: as §1
Scedosporium apiospermum [8] = test: Antifungal activity against Scedosporium apiospermum CBS 117407 by broth dilution method; type: functional
Scedosporium apiospermum [9] = test: Antifungal activity against Scedosporium apiospermum IHEM 14464 infected in immunosuppressed OF1 mouse assessed as reduction in kidney fungal burden at 10 mg/kg, po BID administered 24 hrs postinfection for 10 days measured after 20 days; type: functional, organism-based; design: dose 10 mg/kg
Scedosporium apiospermum [10] = test: Antifungal activity against Scedosporium apiospermum IHEM 14464 infected in immunosuppressed OF1 mouse assessed as reduction in kidney fungal burden at 20 mg/kg, po BID administered 24 hrs postinfection for 10 days measured after 20 days; type: functional, organism-based; design: dose 20 mg/kg
Scedosporium aurantiacum [11] = test: Antifungal activity against Scedosporium aurantiacum IHEM 15458 infected in immunosuppressed OF1 mouse assessed as reduction in brain fungal burden at 40 mg/kg, po BID administered 24 hrs postinfection for 10 days measured after 20 days; type: functional, organism-based; design: dose 40 mg/kg
Scedosporium apiospermum [12] = test: Antifungal activity against Scedosporium apiospermum IHEM 14464 infected in immunosuppressed OF1 mouse assessed as reduction in brain fungal burden at 20 mg/kg, po BID administered 24 hrs postinfection for 10 days measured after 20 days; type: functional, organism-based; design: dose 20 mg/kg
Scedosporium apiospermum [13] = test: Antifungal activity against Scedosporium apiospermum CBS 117407 infected in immunosuppressed OF1 mouse assessed as prolonged survival of mouse at 20 mg/kg, po BID administered 24 hrs postinfection for 10 days measured after 20 days; type: functional, organism-based; design: dose 20 mg/kg; procedure, shortened: as §1
Scedosporium aurantiacum [14] = test: Antifungal activity against Scedosporium aurantiacum CBS 116910 infected in immunosuppressed OF1 mouse assessed as reduction in kidney fungal burden at 20 mg/kg, po BID administered 24 hrs postinfection for 10 days measured after 20 days; type: functional, organism-based; design: dose 20 mg/kg
Scedosporium boydii [15] = test: Antifungal activity against Scedosporium boydii FMR 8627 infected in immunosuppressed OF1 mouse assessed as reduction in kidney fungal burden at 20 mg/kg, po BID administered 24 hrs postinfection for 10 days measured after 20 days; type: functional, organism-based; design: dose 20 mg/kg
Scedosporium boydii [16] = test: Antifungal activity against Scedosporium boydii FMR 8627 by broth dilution method; type: functional
Scedosporium aurantiacum [17] = test: Antifungal activity against Scedosporium aurantiacum IHEM 15458 infected in immunosuppressed OF1 mouse assessed as reduction in kidney fungal burden at 10 mg/kg, po BID administered 24 hrs postinfection for 10 days measured after 20 days; type: functional, organism-based; design: dose 10 mg/kg
Scedosporium boydii [18] = test: Antifungal activity against Scedosporium boydii FMR 6694 infected in immunosuppressed OF1 mouse assessed as prolonged survival of mouse at 10 mg/kg, po BID administered 24 hrs postinfection for 10 days measured after 20 days; type: functional, organism-based; design: dose 10 mg/kg; procedure, shortened: as §1
[19] = Antifungal activity against Scedosporium aurantiacum IHEM 15458 infected in immunosuppressed OF1 mouse assessed as prolonged survival of mouse at 20 mg/kg, po BID administered 24 hrs postinfection for 10 days measured after 20 days; type: functional, organism-based; design: dose 20 mg/kg; procedure, shortened: as §1
Scedosporium apiospermum [20] = test: Antifungal activity against Scedosporium apiospermum CBS 117407 infected in immunosuppressed OF1 mouse assessed as reduction in brain fungal burden at 40 mg/kg, po BID administered 24 hrs postinfection for 10 days measured after 20 days; type: functional, organism-based; design: dose 40 mg/kg
[21] = Antifungal activity against Scedosporium aurantiacum CBS 116910 infected in immunosuppressed OF1 mouse assessed as prolonged survival of mouse at 10 mg/kg, po BID administered 24 hrs postinfection for 10 days measured after 20 days; type: functional, organism-based; design: dose 10 mg/kg; procedure, shortened: as §1
Scedosporium boydii [22] = test: Antifungal activity against Scedosporium boydii FMR 6694 by broth dilution method; type: functional
Scedosporium apiospermum [23] = test: Antifungal activity against Scedosporium apiospermum CBS 117407 infected in immunosuppressed OF1 mouse assessed as reduction in kidney fungal burden at 10 mg/kg, po BID administered 24 hrs postinfection for 10 days measured after 20 days; type: functional, organism-based; design: dose 10 mg/kg
[24] = Antifungal activity against Scedosporium aurantiacum CBS 116910 infected in immunosuppressed OF1 mouse assessed as prolonged survival of mouse at 20 mg/kg, po BID administered 24 hrs postinfection for 10 days measured after 20 days; type: functional, organism-based; design: dose 20 mg/kg; procedure, shortened: as §1
Scedosporium aurantiacum [25] = test: Antifungal activity against Scedosporium aurantiacum CBS 116910 infected in immunosuppressed OF1 mouse assessed as reduction in kidney fungal burden at 10 mg/kg, po BID administered 24 hrs postinfection for 10 days measured after 20 days; type: functional, organism-based; design: dose 10 mg/kg
Scedosporium boydii [26] = test: Antifungal activity against Scedosporium boydii FMR 8627 infected in immunosuppressed OF1 mouse assessed as prolonged survival of mouse at 10 mg/kg, po BID administered 24 hrs postinfection for 10 days measured after 20 days; type: functional, organism-based; design: dose 10 mg/kg; procedure, shortened: as §2
[27] = Antifungal activity against Scedosporium aurantiacum IHEM 15458 by broth dilution method; type: functional
Scedosporium boydii [28] = test: Antifungal activity against Scedosporium boydii FMR 8627 infected in immunosuppressed OF1 mouse assessed as reduction in brain fungal burden at 40 mg/kg, po BID administered 24 hrs postinfection for 10 days measured after 20 days; type: functional, organism-based; design: dose 40 mg/kg

**Q.** With CC[C@@H]([C@H](C)O)n1ncn(-c2ccc(N3CCN(c4ccc(OC[C@@H]5CO[C@@](Cn6cncn6)(c6ccc(F)cc6F)C5)cc4)CC3)cc2)c1=O [POSACONAZOLE] as the compound, how does the Activity (Scedosporium boydii [1]) read?
**A.** Its Activity is “inactive”.

**Q.** And the Activity (Scedosporium aurantiacum [2])?
**A.** Its Activity is “Active”.

**Q.** And the MIC [3]?
**A.** The MIC was 32 µg/mL (≈ 45.7 µM).

**Q.** What about the Activity (Scedosporium apiospermum [4]) of the same compound?
**A.** Its Activity is “Active”.

**Q.** And the Activity (Scedosporium boydii [5])?
**A.** Its Activity is “Active”.

**Q.** And the Activity (Scedosporium boydii [6])?
**A.** The Activity was “Active”.

**Q.** What about the Activity [7] of the same compound?
**A.** The Activity was “Active”.

**Q.** And the MIC (Scedosporium apiospermum [8])?
**A.** Its MIC is 1 µg/mL (≈ 1.43 µM).

**Q.** And the Activity (Scedosporium apiospermum [9])?
**A.** The Activity was “Active”.

**Q.** And the Activity (Scedosporium apiospermum [10])?
**A.** Its Activity is “Active”.

**Q.** And the Activity (Scedosporium aurantiacum [11])?
**A.** The Activity was “Active”.

**Q.** What about the Activity (Scedosporium apiospermum [12]) of the same compound?
**A.** Its Activity is “Active”.

**Q.** What about the Activity (Scedosporium apiospermum [13]) of the same compound?
**A.** The Activity was “Active”.

**Q.** What about the Activity (Scedosporium aurantiacum [14]) of the same compound?
**A.** Its Activity is “Active”.

**Q.** What about the Activity (Scedosporium boydii [15]) of the same compound?
**A.** Its Activity is “Active”.

**Q.** And the MIC (Scedosporium boydii [16])?
**A.** Its MIC is 1 µg/mL (≈ 1.43 µM).

**Q.** What about the Activity (Scedosporium aurantiacum [17]) of the same compound?
**A.** The Activity was “Active”.

**Q.** And the Activity (Scedosporium boydii [18])?
**A.** The Activity was “Active”.

**Q.** What about the Activity [19] of the same compound?
**A.** The Activity was “Active”.

**Q.** And the Activity (Scedosporium apiospermum [20])?
**A.** Its Activity is “Active”.

**Q.** What about the Activity [21] of the same compound?
**A.** The Activity was “Active”.

**Q.** What about the MIC (Scedosporium boydii [22]) of the same compound?
**A.** Its MIC is 1 µg/mL (≈ 1.43 µM).

**Q.** And the Activity (Scedosporium apiospermum [23])?
**A.** Its Activity is “Active”.

**Q.** What about the Activity [24] of the same compound?
**A.** Its Activity is “Active”.

**Q.** And the Activity (Scedosporium aurantiacum [25])?
**A.** Its Activity is “Active”.

**Q.** And the Activity (Scedosporium boydii [26])?
**A.** Its Activity is “Active”.

**Q.** What about the MIC [27] of the same compound?
**A.** The MIC was 2 µg/mL (≈ 2.85 µM).

**Q.** What about the Activity (Scedosporium boydii [28]) of the same compound?
**A.** Its Activity is “Active”.
